# Hits are enriched below; roughly 4.5% of the tested compounds scored in any of these assays.
# NF-kB expr up: raises NF-kB expression in human neuronal cells; hit rate 1.6% among 190,000; fold change at 12.5 µM; NF-kB reporter expression; active compounds read high; in the data active = fold change above about 3.3
# APP 5'UTR act: APP 5'UTR luciferase reporter activation; SH-SY5Y APP 5'UTR luciferase reporter, luminescence; zero percent = DMSO vehicle wells; activation, % at 2 µM; hit rate 1% among 190,000; AID 1276;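 active = activation above a set limit, based on mean plus 3 SD of controls, cut at about 140% in these data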
# MDM2 E3 inh: Mdm2 E3 ligase (human) inhibition; signal enhancement, % at 5 µM; cell-based MDM2 ubiquitination luciferase reporter, 2 h; 0 = plate control, 100 = twice control, blank-subtracted; AID 1230; hit rate 0.11% among 210,000;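 active = signal enhancement of 30% or more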;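 also: luminescence tracks abundance of the self-degrading MDM2-luciferase fusion protein; higher signal means inhibition of MDM2 E3 ligase activity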
#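 Buffer or medium: Cells held in DMEM | Assay system: Stable mammalian line carrying autodegrading MDM2–luciferase fusion reporter | Quantity: 2000 cells/well | Times: 4 h settle plus 2 h compound, 37 °C | Doses: One concentration, 5 µM, with 0.2% DMSO | Technique: Luminescence with SteadyLite reagent, 15 min at room temperature | Benchmarks: Plate controls and plate blanks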
# AHR activator: activates the human aryl hydrocarbon receptor; AID 2796; P35869; activation, % at 5 µM; hit rate 2.5% among 320,000; AHR-responsive luciferase reporter cells, luminescence; in the data active = activation above about 47%;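 also: 0% = vehicle wells and 100% = reference agonist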
# STAT1 act: activators of IFN-gamma induced STAT1 signaling; NIH 3T3 STAT1-luciferase reporter, luminescence; 100% = IFN-gamma alone, no compound; AID 932; activation (% of control), % at 5.5 µM; hit rate 2.6% among 200,000;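 active = activation above the screen-wide mean activation plus 3 SD, cut at about 130% in these data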;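 also: raw ratio to IFN-gamma control signal so 100% means no change and 0% no light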
# PERK inhibitor: blocks human PERK kinase; Q9NZJ5; CHO PERK-DD fusion, SEAP luminescence translation reporter; inhibition, % at 5.6 µM; hit rate 0.17% among 220,000; AID 1416;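 active = inhibition above the mean inhibition of all tested compounds plus 3 SD, set separately per screening campaign, cut at about 2.9% in these data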;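 also: PERK kinase domain activated by AP20187 dimerizer at 100 nM; 0% = DMSO with dimerizer and 100% = rapamycin at 8.4 µM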
# Target sequence (Q9NZJ5 whole entry, looked up, the tested form may be a part): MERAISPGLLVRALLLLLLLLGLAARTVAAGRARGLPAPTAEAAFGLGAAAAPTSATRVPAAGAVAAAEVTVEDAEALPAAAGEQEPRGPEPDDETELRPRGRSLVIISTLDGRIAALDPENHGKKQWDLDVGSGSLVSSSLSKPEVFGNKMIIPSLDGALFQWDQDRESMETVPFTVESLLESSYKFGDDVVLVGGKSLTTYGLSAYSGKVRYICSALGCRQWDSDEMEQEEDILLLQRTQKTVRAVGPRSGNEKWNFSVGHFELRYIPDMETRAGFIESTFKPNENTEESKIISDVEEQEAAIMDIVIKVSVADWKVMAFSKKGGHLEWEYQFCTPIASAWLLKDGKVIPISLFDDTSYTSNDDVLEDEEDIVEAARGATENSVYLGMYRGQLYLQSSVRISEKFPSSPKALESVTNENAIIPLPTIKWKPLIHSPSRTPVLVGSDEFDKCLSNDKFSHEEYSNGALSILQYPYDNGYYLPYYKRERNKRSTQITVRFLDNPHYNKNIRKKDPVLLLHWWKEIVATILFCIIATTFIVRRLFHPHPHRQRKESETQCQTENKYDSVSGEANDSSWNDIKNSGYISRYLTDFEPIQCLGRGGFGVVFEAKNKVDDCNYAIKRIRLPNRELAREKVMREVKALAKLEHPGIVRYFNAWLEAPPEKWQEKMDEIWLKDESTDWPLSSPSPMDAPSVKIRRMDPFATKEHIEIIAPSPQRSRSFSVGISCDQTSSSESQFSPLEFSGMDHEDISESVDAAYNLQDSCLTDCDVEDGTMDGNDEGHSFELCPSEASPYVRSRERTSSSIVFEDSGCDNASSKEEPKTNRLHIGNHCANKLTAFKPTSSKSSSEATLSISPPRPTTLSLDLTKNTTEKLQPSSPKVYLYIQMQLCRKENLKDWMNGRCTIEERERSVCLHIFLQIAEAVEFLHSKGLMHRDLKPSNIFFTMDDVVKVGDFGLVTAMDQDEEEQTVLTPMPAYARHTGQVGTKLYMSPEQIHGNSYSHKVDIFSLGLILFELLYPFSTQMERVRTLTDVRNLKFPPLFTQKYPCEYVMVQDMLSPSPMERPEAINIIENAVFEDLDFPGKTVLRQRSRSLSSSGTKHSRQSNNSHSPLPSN
# * marks the source's active call; other numbers are inactive results; . = not tested or not shown.
SMILES,NF-kB expr up,APP 5'UTR act,MDM2 E3 inh,AHR activator,STAT1 act,PERK inhibitor
COc1ccccc1C1C=C(c2ccc(C)cc2)Nc2nnnn21 (stereo not drawn),1.16,4.3,0.1,53.5*,102.4,-0.3
COc1ccccc1-c1nc(C(N)=O)c2[nH]c(=O)n(-c3cccc(C)c3)c2n1,0.53,22.4,-18.0,66.0*,91.0,-0.1
COc1cccc(-n2c([S-])c(C(=O)Nc3ccc(S(=O)(=O)N4CCOCC4)cc3)[n+]3cc(C(N)=O)ccc23)c1,.,.,-6.1,64.5*,.,0.3
CC(=O)Nc1ccc(NC(=S)Nc2ccc(Br)cc2)cc1,.,.,-3.1,0.0,.,0.5
CC(=O)Nc1cc2nn(-c3ccccc3)nc2cc1C,.,.,.,55.4*,.,.
CCc1nc(SCC(=O)Nc2ccc(N(C)C)cc2)c2ccccc2n1,.,.,-12.1,5.2,.,-0.9
CC1Nc2ncnc(N3CCN(c4ccccn4)CC3)c2N(Cc2ccccc2)C1=O (stereo not drawn),.,.,.,12.2,.,.
COC(=O)Nc1nnc(/C=C/c2ccc(OC)cc2)s1,2.02,51.7,-6.0,55.0*,119.7,0.8
COc1cc(NC(=O)c2cc3ccccc3o2)c(OC)cc1Cl,1.13,-15.4,-2.2,61.5*,99.2,1.3
O=C(NCCCn1ccnc1)c1ccc2ccccc2c1,.,.,.,60.0*,.,.
COc1ccc(Cc2n[nH]c(=S)n(N)c2=O)cc1,1.02,-6.9,-18.9,0.9,98.2,1.0
CC(=O)N1N=C(c2ccc(C)cc2)CC1c1ccc2c(c1)OCO2 (stereo not drawn),.,.,-1.0,10.7,.,0.7
CCOC(=O)c1cnc(-c2ccccc2)nc1N,4.95*,125.9,-16.8,5.8,145.6*,0.4
Cc1ccc(/C(C#N)=C\c2ccc(N3CCOCC3)o2)cc1,1.91,-7.8,10.6,-1.1,119.5,1.1
O=S(=O)(NCc1cc(-c2ccc(Cl)cc2)no1)c1ccccc1,0.85,-1.6,-15.0,0.1,101.8,-0.4
Cc1[nH]c2ccc(Br)cc2c(=S)c1C/C=C/Cl,.,.,-4.0,6.2,.,-0.3
CCOC(=O)C1(Cc2ccc(OC)cc2)CCN(C(=O)CCc2cccnc2)CC1,1.27,7.3,-1.5,1.5,110.0,-0.3
CN(CC(=O)NCCCN1CCOCC1)S(=O)(=O)c1ccc(Cl)cc1,.,.,.,-0.6,.,.
COc1cc2c(cc1OC)CN(c1ccc(F)cc1[N+](=O)[O-])CC2,.,.,.,59.1*,.,.
Cc1ccc(/C=C/c2nnc(-c3cccs3)o2)cc1,5.15*,1.8,-5.0,35.1,91.0,0.7
CC(=O)Nc1ccccc1OCc1nnc(-c2ccc(Cl)cc2)o1,1.26,9.8,-17.4,17.2,110.4,-0.3
CCN(C(=O)COC(=O)c1ccc(Br)o1)C1CCCCC1,1.07,4.6,-14.7,-0.6,96.5,0.0
O=C(CN1C(=O)NC2(CCCCCC2)C1=O)NCCc1ccccc1,.,.,.,1.7,.,.
CC(=O)c1ccc(OCC(O)CN2CCN(CCN3C(=O)c4cccc5cccc(c45)C3=O)CC2)cc1 (stereo not drawn),0.25,5.5,-4.4,-7.5,119.1,-0.6
Cc1nc2ccc(F)cc2cc1C(=O)Nc1cccc(Cl)c1C,1.1,-20.7,7.1,107.2*,94.8,0.9
SMILES,NF-kB expr up,APP 5'UTR act,MDM2 E3 inh,AHR activator,STAT1 act,PERK inhibitor
C(=C\c1ccccc1)/C=N/Nc1nc2ccccc2[nH]1,4.53*,136.7*,-7.2,65.5*,148.4*,0.1
O=C(CSc1nnc(SCC(=O)NCc2ccc3c(c2)OCO3)s1)NCc1ccc2c(c1)OCO2,1.09,7.2,-16.6,.,96.0,0.6
Cc1ccc(-c2[nH]ncc2C(=O)c2ccc(Br)cc2)c(O)c1,.,.,.,4.2,.,.
Cc1ccccc1Nc1nc(N)nc(-c2oc3ccccc3c2C)n1,.,.,-5.0,-6.3,.,-1.1
Cc1[nH]n(-c2ccccc2)c(=O)c1N=Nc1cccc(Cl)c1,.,.,.,58.2*,.,.
COc1ccc(C(N)=O)cc1NC(=O)c1cccc(F)c1,0.92,0.3,-15.4,60.6*,102.0,1.1
Cc1nc(NC(=O)/C=C/c2ccccc2)n[nH]1,0.77,-18.9,39.2*,21.7,85.3,0.4
CCOC(=O)C(=O)Nc1ccc(OC)c(Cl)c1,.,21.3,.,20.6,99.1,0.7
O=C(Oc1ccc(-c2cnc3ccccc3n2)cc1)c1ccc(Cl)c([N+](=O)[O-])c1,1.79,137.7*,-16.0,3.5,124.9,0.4
CCCOc1ccc(-c2nc(SCc3ccccc3)[nH]c(=O)c2C#N)cc1OC,.,.,.,1.0,.,.
CN(C)CCNC(=O)c1sc2cccc(F)c2c1Cl,1.27,-18.1,-9.8,7.7,102.6,-0.5
CCCCN1c2cc(C)c(O)cc2C(C(=O)OCC)C1C (stereo not drawn),1.32,16.6,-3.7,48.4*,96.3,0.1
Cc1cccc(-c2nc(Nc3cccc(O)c3)c3ccccc3n2)c1,.,.,.,68.2*,.,.
COc1cccc(C(=O)O/N=C(\N)c2ccncc2)c1OC,1.76,32.1,-1.8,1.9,114.5,0.5
